High-throughput results: PubChem, several laboratories
Most compounds without a hit are left out; they make up all but 2.6% or so of the library.
rCAG binder = binds r(CAG) RNA repeats. r(CAG) RNA repeat, TO-PRO-1 dye displacement fluorescence. inhibition, % at 3 µM. AID 651821. 370,000 tested, 1.3% active;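 active = inhibition above the plate cutoff, the mean of all test compounds on that plate plus 3 SD, cut at about 35% in these data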;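 note: 0% = DMSO alone and 100% = 100 µM mitoxantrone as full dye displacement; higher means more dye released from RNA so lower well fluorescence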
NadD block = NadD (S. aureus) enzyme inhibition; purified NadD enzyme, colorimetric absorbance read-out; inhibition, % at 20 µM; 360,000 tested, 0.78% active; in the data active = inhibition above about 26%
HCV core dimer = blocks dimerization of HCV core protein | inhibition, % at 5 µM | 300,000 tested, 0.33% active | TR-FRET GST/Flag-core106 dimerization, 1536-well;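 active = inhibition above the mean of all tested compounds plus 3 SD, set per screening campaign, cut at about 45% in these data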
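Material: Tagged HCV core106 pair (GST and Flag) | Amount: GST-core106 13.5 nM, Flag-core106 17 nM | Medium: KF-containing HEPES buffer, pH 7.45, DTT, CHAPS, BSA | Reagent: Eu donor and XL665 acceptor anti-tag antibodies | Schedule: 4 h at 22.5 °C | Technique: Time-resolved FRET, ex 340 nm, em 617 and 671 nm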
ABHD5 PLIN5 PPI = blocks binding of human ABHD5 to perilipin-5; Split G. princeps luciferase complementation, luminescence, 4 h; inhibition, % at 4 µM; 360,000 tested, 0.78% active; AID 602281;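 active = inhibition above the mean inhibition across every tested compound plus 3 SD, cut at about 22% in these data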;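 note: 0% = DMSO only wells and the 100% control is not disclosed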
Numbers without * were called inactive; . = no result given; ! = a repeat was not active.

SMILES	rCAG binder	NadD block	HCV core dimer	ABHD5 PLIN5 PPI
Cc1ccc(-c2nc3cccnc3s2)cc1NS(=O)(=O)c1cccs1	26	-1	9	-7
COc1ccccc1-c1sc2ccccc2c1-c1ccc(OCCN2CCCCC2)cc1	.	11	.	18
CCOC(=O)N1CCN(C(C(=O)NC2CCCC2)c2ccco2)CC1 (centres undefined)	1	.	.	-6
Clc1cccc(-c2nc3ccc(Br)cn3c2Cc2ccsc2)c1	30	11	.	-5
Nc1ccn(C[C@@H](CO)OCP(=O)(O)O)c(=O)n1	3	.	.	.
COc1cccc(-c2cccc(-c3nc(C(=O)NCc4ccc(Oc5ccccc5)cc4)cc4c3[C@H](CCO)N(S(=O)C(C)(C)C)C4)c2)c1 (some centres undefined)	.	31*	.	14
O=C(COC(=O)c1ccccc1Oc1ccccc1)NCc1ccco1	2	7	74*	11
Cc1ccccc1N=Nc1ccc(O)c2ncccc12	7	33*	-4	6
O=C(NCc1ccccc1Br)c1cccc2c1C(=O)c1ccc(N3CCC(Cc4ccccc4)CC3)cc1S2(=O)=O	.	33*	.	-7
Cc1ccc(C)c(NC(=O)C2CCCN2S(=O)(=O)c2cccc3cccnc23)c1 (centres undefined)	1	.	.	.
Cc1cc(C)c(S(=O)(=O)/N=C2/C=C(SCC(=O)O)C(=O)c3ccccc32)cc1C	.	48*	.	-10
Cc1nc2cc(NCc3nc4ccccc4n3Cc3ccccc3)ccc2n1C	-5	3	-9	22*
CC(=O)Nc1ccc(OC(=O)c2cc3cc(Br)ccc3oc2=O)cc1	1	1	13	11
Cc1ccc(C)c(N(CC(=O)NC2CCCC2)C(=O)c2cc3cc4cc(C)ccc4nc3s2)c1	4	28	-5	-2
Cc1c(C(=O)OCCOC(C)C)[nH]c2c1C(=O)CC(c1ccco1)C2 (centres undefined)	.	0	10	30*
CCOc1ncccc1C(=O)OCC(=O)NC(=O)c1ccccc1	1	1	.	-4
COc1ccc(C2CC(=O)C(c3ccccc3C)=CN2Cc2ccccc2)cc1 (centres undefined)	2	.	.	.
OCCN1CCN(C2Cc3cc(Cl)ccc3Sc3ccc(Cl)cc32)CC1 (centres undefined) (tested in a mixture with another compound)	.	-10	-21	23*
Cc1ccc(-n2nc(C(=O)NCc3ccco3)c3c4ccccc4n(C)c3c2=O)cc1	12	19	47*	0
C=CCn1c(COc2ccc(CC)cc2)nnc1SC/C(O)=C(\C#N)c1nc2ccccc2[nH]1	22	22	70*	-6
CS(=O)(=O)c1cc([N+](=O)[O-])c(Sc2nc3ccccc3[nH]2)c([N+](=O)[O-])c1	7	-2	2	48*
COc1ccc(Cc2c(C3CCCCC3)nc3ccc(C)cn23)c(C)c1	5	.	.	.
O=C(NCCc1ccccc1)c1ccc(Sc2ccccc2Cl)c([N+](=O)[O-])c1	4	.	.	.
COc1ccc(C(=O)Nc2ccc(-c3ccc(C)o3)cc2)cc1S(=O)(=O)N1CCOCC1	13	-13	1	22*
Cc1ccc(/C=N/NC(=O)c2c(C)nc3ccc(Cl)cn23)cc1	-3	.	.	.
SMILES	rCAG binder	NadD block	HCV core dimer	ABHD5 PLIN5 PPI
COC(=O)C1=C(C)N(Cc2ccccc2C(F)(F)F)C(=NCc2ccc(OC)cc2)NC1c1ccc(Cl)cc1 (centres undefined)	8	.	.	.
Clc1cccc(CSc2nnc(-c3ccccn3)n2Cc2ccco2)c1	-11	1	14	23*
O=C(Nc1cccc(C(=O)O)c1)/C(=C/c1ccc([N+](=O)[O-])cc1)NC(=O)c1ccccc1	7	0	2	3
CCOC(=O)COc1ccccc1/C=C\[N+](=O)[O-]	.	1	0	62*
O=C1N/C(=N/NC(=O)c2cccc3ccccc23)S/C1=C\c1ccccc1OCc1ccccc1	27	82*	.	1
C/C=C/C=C/C(=O)Nc1cccc(C2=NOC3(C2)C[C@H](C(N)=O)N(C(=O)CC(c2ccccc2)c2ccccc2)C3)c1 (some centres undefined)	.	.	48*	.
C=C1[C@H](C)CN(S(=O)C(C)(C)C)[C@H]1CCO (some centres undefined)	1	.	.	.
CCc1cccc(C)c1NC(=O)CSc1nc2ccc(N3C(=O)c4ccccc4C3=O)cc2s1	3	19	47*	-10
COc1cccc(/C=N/NC(=O)c2[nH]c(C)c(C(=O)N/N=C/c3cccc(OC)c3O)c2C)c1O	25	35*	8	6
C[C@H](O)[C@@H]1CN2CCc3c([nH]c4c(-c5ccccc5)cccc34)[C@@H]2C[C@@H]1N(C)CC1CCCCC1	4	.	.	.
O=C(O)C1Nc2ccc(Br)cc2C2C=CCC12 (centres undefined)	.	31*	23	6
CC1=NN(c2ccccc2)C(=O)/C1=C\c1ccc(Oc2ccc([N+](=O)[O-])cc2[N+](=O)[O-])cc1	26	30*	61*	13
CCC(C)Sc1nc2c(c(=O)[nH]1)C(c1cccs1)C1=C(CCCC1=O)N2 (centres undefined)	16	9	57*	5
Cc1cc(N2CCN(C(=O)OC(C)(C)C)C[C@@H]2C)ccc1N1CCN(Cc2ccccc2)[C@H](C)C1	3	.	.	.
COC(=O)C1CN(Cc2ccc(F)cc2)CCS(=O)(=O)N1Cc1ccc(F)cc1 (centres undefined)	1	.	.	.
Cc1ccc(NC2=C/C(=N\S(=O)(=O)c3cccs3)c3ccccc3C2=O)c(C)c1	.	6	52*	-2
Cc1cc(NC(=O)CSc2nc3sc4c(c3c(=O)n2C)CCCC4)no1	0	-6	4	4
C[C@H]1CN([C@@H](C)CO)S(=O)(=O)c2ccc(C#Cc3ccccn3)cc2O[C@@H]1CN(C)C(=O)C1CC1	4	4	.	5
Oc1c(C(Nc2ccccn2)c2ccccn2)ccc2cccnc12 (centres undefined)	3	29	-4	7
Cc1c(C(=O)OCc2ccccc2)[nH]c2c1C(=O)CC(c1ccco1)C2 (centres undefined)	.	16	51*	14
COc1ccc(CN2C/C(=C/C3=CCCCC3)N(C(=O)OCc3ccccc3)C2=N)c(OC)c1	6	.	.	.
CC(C)c1cc(Nc2cccc(O)c2)cc(C(C)C)c1O	.	.	53*	.
CCOC(=O)c1cc(C)nnc1C(=O)OCC	4	1	.	1
COc1cc2cc(Br)cc(Br)c2nc1C	4	-6	63*	-2
O=C(/C=C/c1ccc(Br)cc1)NC1CCCCCC1	2	-4	102*	2
CC(C)(C)c1ccc(OCC(=O)NNC(=O)Nc2ccccc2)cc1	-1	-2	4	-3
Cn1c(=NC(=O)c2ccc(S(=O)(=O)N3CCCc4ccccc43)cc2)sc2cc(S(C)(=O)=O)ccc21	3	14	0	0
Cc1ccc(Cc2c(-c3ccccc3)nc3c(C)cc(Br)cn23)cc1	10	6	.	-7
Cc1ccccc1-n1nc(C)c2c(C(=O)NN)cc(-c3ccncc3)nc21	7	5	-1	14
